{"source": "ChEMBL document CHEMBL1143386", "about": "“Prodrugs of perzinfotel with improved oral bioavailability” (J Med Chem, 2009)", "key": {"[1]": {"experiment": "AUC (0 to 4 hrs) in Sprague-Dawley rat at 30 mg/kg, po", "type": "ADME, organism-based", "design": "time < 4 hr, dose 30 mg/kg, route oral", "conditions": "plasma", "summary_of_the_method": "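Male Sprague-Dawley rats given a single oral gavage dose, suspended in 2% Tween-80/0.5% methylcellulose in sterile water at 1 mL/kg. Plasma sampled at 0, 0.25, 0.5, 1, 2, 4 and 6 h; n = 2 at 0, 2, 4, 6 h and n = 3 at 0.25, 0.5, 1 h. Samples were stabilized with acetic acid/KF, acidified, extracted into n-butanol and quantified by LC/MS.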"}, "[2]": {"experiment": "Cmax in Sprague-Dawley rat at 30 mg/kg, po", "type": "ADME, organism-based", "design": "dose 30 mg/kg, route oral", "conditions": "in vivo", "summary_of_the_method": "(§1)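 Male Sprague-Dawley rats fasted about 16 h, then dosed by oral gavage at 30 mg/kg as a suspension in 2% Tween-80/0.5% methylcellulose in water. Plasma sampled at 0–6 h (n = 2–3 per time point) and stabilized with acetic acid and KF. Samples acidified, extracted into n-butanol, and analysed by LC-MS.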"}, "Rattus norvegicus [3]": {"species_on_record": "Rattus norvegicus", "experiment": "Antinociceptive activity in Sprague-Dawley rat assessed as reversal of PGE2-induced thermal hypersensitivity after 0.5 hrs", "type": "functional", "summary_of_the_method": "(§2)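 Male Sprague-Dawley rats (200-250 g) fasted ~16 h and dosed orally in 2% Tween-80/0.5% methylcellulose (1 mL/kg) 0.5-48 h before intradermal PGE2 (0.1 mg in 50 µL). Tail-withdrawal latency was read 30 min later in water at 34-58 °C, with a 20 s cutoff. T10 from each rat's temperature-effect curve; within-subjects repeated-measures ANOVA, p < 0.05.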"}, "Brain [4]": {"tested_on": "Brain", "experiment": "Biodistribution in Sprague-Dawley rat brain at 30 mg/kg, po after 0.5 hrs", "type": "ADME, organism-based", "design": "dose 30 mg/kg, route oral", "conditions": "in vivo", "summary_of_the_method": "(§3)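 Male Sprague-Dawley rats given [14C]-labelled compound by oral gavage (parent at 30 mg/kg, prodrug at 10 mg/kg). Blood, plasma and brain taken at 0.167, 0.5, 1, 4, 8 and 24 h (n = 3 rats/time point). Total radioactivity measured in each matrix. Metabolite profiles from HPLC with in-line radioactivity detection.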"}, "[5]": {"experiment": "Tmax in Sprague-Dawley rat at 30 mg/kg, po", "type": "ADME, organism-based", "design": "dose 30 mg/kg, route oral", "conditions": "in vivo", "summary_of_the_method": "as §1"}, "Plasma [6]": {"tested_on": "Plasma", "experiment": "Biodistribution in Sprague-Dawley rat plasma at 10 mg/kg, po after 0.167 hrs", "conditions": "in vivo"}, "Rattus norvegicus [7]": {"species_on_record": "Rattus norvegicus", "experiment": "Displacement of [3H]kainic acid from kainate receptor in rat frontal cortex at 100 uM", "type": "tissue-based", "summary_of_the_method": "(§4)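 Inhibition of radioligand binding at 100 µM. [3H]glycine with rat whole-brain membranes, [3H]kainate with rat frontal cortex membranes, and [3H]AMPA with rat forebrain membranes.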"}, "Brain [8]": {"tested_on": "Brain", "experiment": "Biodistribution in Sprague-Dawley rat brain at 30 mg/kg, po after 0.167 hrs", "type": "ADME, organism-based", "design": "dose 30 mg/kg, route oral", "conditions": "in vivo", "summary_of_the_method": "as §3"}, "[9]": {"experiment": "AUC (0 to last) in Sprague-Dawley rat at 30 mg/kg, po", "conditions": "plasma"}, "[10]": {"experiment": "Half life in Sprague-Dawley rat at 30 mg/kg, po", "type": "ADME, organism-based", "design": "dose 30 mg/kg, route oral", "conditions": "in vivo", "summary_of_the_method": "as §1"}, "[11]": {"target": "T1, Glycine receptor subunit alpha-1 (Rattus norvegicus) (UniProt P07727)", "T1 sequence (whole entry)": "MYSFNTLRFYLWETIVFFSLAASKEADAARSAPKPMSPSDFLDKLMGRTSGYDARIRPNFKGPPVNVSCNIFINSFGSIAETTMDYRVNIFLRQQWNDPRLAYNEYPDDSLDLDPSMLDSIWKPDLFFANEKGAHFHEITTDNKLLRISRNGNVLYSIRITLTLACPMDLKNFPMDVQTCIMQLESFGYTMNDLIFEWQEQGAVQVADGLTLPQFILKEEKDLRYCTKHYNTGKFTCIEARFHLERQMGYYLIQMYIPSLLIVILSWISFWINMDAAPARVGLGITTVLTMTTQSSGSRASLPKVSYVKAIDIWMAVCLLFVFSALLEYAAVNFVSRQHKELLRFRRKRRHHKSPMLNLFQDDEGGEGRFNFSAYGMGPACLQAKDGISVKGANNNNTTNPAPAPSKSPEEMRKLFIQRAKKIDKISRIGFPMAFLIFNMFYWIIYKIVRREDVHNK", "experiment": "Displacement of [3H]glycine from rat brain strychnine sensitive glycine receptor at 100 uM", "summary_of_the_method": "as §4"}, "Rattus norvegicus [12]": {"tested_on": "Rattus norvegicus", "experiment": "Antinociceptive activity in Sprague-Dawley rat assessed as reversal of PGE2-induced thermal hypersensitivity at 100 mg/kg after 0.5 hrs", "type": "functional, organism-based", "design": "dose 100 mg/kg", "summary_of_the_method": "as §2"}, "Blood [13]": {"tested_on": "Blood", "experiment": "Biodistribution in Sprague-Dawley rat blood at 10 mg/kg, po after 0.167 hrs", "conditions": "in vivo"}, "Plasma [14]": {"tested_on": "Plasma", "experiment": "Biodistribution in Sprague-Dawley rat plasma at 30 mg/kg, po after 0.5 hrs", "type": "ADME, organism-based", "design": "dose 30 mg/kg, route oral", "conditions": "in vivo", "summary_of_the_method": "as §3"}, "Glutamate NMDA receptor": {"target": "Glutamate NMDA receptor", "experiment": "Displacement of [3H]CGP-39653 from rat brain NMDA receptor", "summary_of_the_method": "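Competitive displacement of [3H]CGP-39653 at the NMDA recognition site, using rat whole-brain membranes.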"}, "Blood [15]": {"tested_on": "Blood", "experiment": "Biodistribution in Sprague-Dawley rat blood at 30 mg/kg, po after 0.5 hrs", "type": "ADME, organism-based", "design": "dose 30 mg/kg, route oral", "conditions": "in vivo", "summary_of_the_method": "as §3"}, "Rattus norvegicus [16]": {"species_on_record": "Rattus norvegicus", "experiment": "Displacement of [3H]AMPA from AMPA receptor in rat forebrain membrane at 100 uM", "type": "cell membranes", "summary_of_the_method": "as §4"}}, "note": "pIC50: −log10 of the molar value. Activity calls are given as the source filed them."}
{"smiles": "O=c1c2c(c1=O)N(CCP(=O)(O)O)CCCN2", "note": "[PERZINFOTEL]", "values": [{"measurement": "AUC(0-t) at 4 h", "setting": "[1]", "result": 342, "unit": "ng·h/mL"}, {"measurement": "Cmax", "setting": "[2]", "result": 218, "unit": "ng/mL"}, {"measurement": "ED50", "setting": "Rattus norvegicus [3]", "result": 35, "unit": "mg/kg"}, {"measurement": "Activity", "setting": "Brain [4]", "result": 98, "unit": "%"}, {"measurement": "Tmax", "setting": "[5]", "result": 30, "unit": "min"}, {"measurement": "Drug uptake", "setting": "Plasma [6]", "result": 88, "unit": "%"}, {"measurement": "Activity", "setting": "Rattus norvegicus [7]", "result": 6, "unit": "%"}, {"measurement": "Drug uptake", "setting": "Brain [8]", "result": 88, "unit": "%"}, {"measurement": "AUC(0-last)", "setting": "[9]", "result": 342, "unit": "ng·h/mL"}, {"measurement": "half-life", "setting": "[10]", "result": 78, "unit": "min"}, {"measurement": "Activity", "setting": "[11]", "result": 33, "unit": "%"}, {"measurement": "Activity", "setting": "Rattus norvegicus [12]", "result": "Active"}, {"measurement": "Drug uptake", "setting": "Blood [13]", "result": 88, "unit": "%"}, {"measurement": "Drug uptake", "setting": "Plasma [14]", "result": 98, "unit": "%"}, {"measurement": "pIC50", "setting": "Glutamate NMDA receptor", "result": 7.64}, {"measurement": "Drug uptake", "setting": "Blood [15]", "result": 98, "unit": "%"}, {"measurement": "Activity", "setting": "Rattus norvegicus [16]", "result": 17, "unit": "%"}]}
